Most compounds without a hit are left out; they make up all but 2.2% or so of the library.
EBV gp42 inh – inhibitors of Epstein-Barr virus glycoprotein 42; Q1HVG2; Fluorescence polarization binding assay, mP read-out; inhibition, % (tested at 21.74 µM); 220,000 tested, 0.42% active; in the data active = inhibition above about 50%
Mcl-1 Bim block – inhibitors of Bim-Mcl-1 interaction, human; Q07820; Bead-based flow cytometry, Bim peptide-Mcl-1 binding; inhibition, % at 10 µM; 190,000 tested, 0.1% active; AID 1009; in the data active = inhibition above about 40%;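 note: 0% = no compound tracer wells and 100% = peptide blocker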
Target sequence (Q07820 whole entry, looked up): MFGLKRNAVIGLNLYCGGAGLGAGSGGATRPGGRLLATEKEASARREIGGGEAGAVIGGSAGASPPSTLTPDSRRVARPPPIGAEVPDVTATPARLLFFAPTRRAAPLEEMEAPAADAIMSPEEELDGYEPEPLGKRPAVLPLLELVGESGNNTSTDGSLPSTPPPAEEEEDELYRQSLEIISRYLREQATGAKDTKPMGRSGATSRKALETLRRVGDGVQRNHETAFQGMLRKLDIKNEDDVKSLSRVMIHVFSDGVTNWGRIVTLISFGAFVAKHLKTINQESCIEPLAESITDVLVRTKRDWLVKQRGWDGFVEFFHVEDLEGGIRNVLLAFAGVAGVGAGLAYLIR
MCL1 BIM primary – inhibitors of human MCL1 binding to BIM-BH3 peptide | Q07820 | GST-MCL1 / FITC-Bim-BH3 fluorescence polarization | inhibition, % at 10.9 µM | 320,000 tested, 0.68% active | AID 2057;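 active = inhibition above the mean inhibition of all tested compounds plus 3 SD, set per campaign, cut at about 40% in these data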;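 note: 0% = DMSO wells and 100% = unlabeled Bim-BH3 peptide control; higher means more loss of mP so more displacement of Bim peptide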
Mcl1 Bid PPI – disrupts binding of human Mcl-1 to Bid peptide; Q07820; TR-FRET Mcl-1/Bid-Dy647 peptide binding, 1536-well; inhibition, % at 21.7 µM; 220,000 tested, 0.97% active; AID 1021;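 active = compounds that cut the binding signal by more than half at the single screening dose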;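 note: His-tagged Mcl-1 with europium anti-His antibody binding Bid BH3 peptide; 0% = Mcl-1 plus peptide wells and 100% = peptide-only wells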
Mcl1 Noxa PPI – disrupts binding of human Mcl-1 to Noxa peptide; TR-FRET Mcl-1/Noxa peptide binding, 2 h; inhibition, % at 21.7 µM; 220,000 tested, 1.5% active; AID 1022;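 active = compounds that cut the protein-peptide binding signal by more than 50% relative to plate controls in a single-dose test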;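 note: His-tagged Mcl-1 with rhodamine Noxa BH3 peptide and terbium anti-His antibody; 0% = Mcl-1 plus Noxa peptide wells and 100% = peptide-only wells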
RBBP9 inh – blocks human serine hydrolase RBBP9; recombinant RBBP9, FP-Rh probe fluorescence polarization; inhibition, % at 7.94 µM; 220,000 tested, 0.2% active; AID 1515;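 active = inhibition above the campaign mean of all tested compounds plus 3 SD, cut at about 14% in these data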;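 note: plate controls were DMSO wells with RBBP9 for no effect and wells lacking RBBP9 protein for full effect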
Target sequence (O75884 whole entry, looked up): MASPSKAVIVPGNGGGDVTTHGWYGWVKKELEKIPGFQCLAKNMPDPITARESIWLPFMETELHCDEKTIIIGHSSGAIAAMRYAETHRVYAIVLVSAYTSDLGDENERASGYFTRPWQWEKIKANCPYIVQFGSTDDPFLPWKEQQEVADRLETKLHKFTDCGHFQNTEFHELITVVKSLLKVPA
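Measured by – fluorescence polarization · Test system – RBBP9 protein · Input – 2.5 µM RBBP9 dispensing solution, before mixing · Measure – percent inhibition from mP, scaled between DMSO and no-protein wells · Benchmarks – DMSO-treated enzyme wells and wells lacking RBBP9 · Times – preincubation 30 min plus labeling 45 min at 25 °C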
BCLXL inh confirm – counter-screen for MCL1 inhibitors: confirmation of human Bcl-xL inhibitors; 1,700 tested, 54% active; inhibition, % at 10.9 µM; AID 2166; shares compounds with MCL1 BIM primary; GST-Bcl-xL / FITC-Bim BH3 peptide FP binding;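 active = inhibition above a cutoff equal to the mean inhibition of all tested compounds plus 3 SD, cut at about 30% in these data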;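 note: 0% = DMSO wells and 100% = unlabeled Bim BH3 control peptide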
MCL1 inh confirm – MCL1-BIM-BH3 interaction inhibition, confirmation; shares compounds with MCL1 BIM primary; GST-MCL1 / FITC-Bim-BH3 fluorescence polarization; inhibition, % at 10.9 µM; 1,700 tested, 61% active;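 active = inhibition above the average of all tested compounds plus 3 SD, cut at about 40% in these data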;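 note: 0% = DMSO wells and 100% = unlabeled Bim-BH3 control peptide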
An asterisk follows results filed as active.

How did CCCCNC(=S)N(CCN(C)C)Cc1cc2cc3c(cc2[nH]c1=O)OCCO3 do in these assays?
MCL1 BIM primary: 0

Results for O=C(O)CC1NC(=S)N(c2ccccc2)C1=O (configuration not stated) ?
EBV gp42 inh: -5; Mcl-1 Bim block: -1; MCL1 BIM primary: -17; Mcl1 Bid PPI: -14; Mcl1 Noxa PPI: 24; RBBP9 inh: -3

How did Cc1ccc2nc3c(cc(C(=O)NCc4ccco4)c(=N)n3C3CCCC3)c(=O)n2c1 do in these assays?
MCL1 BIM primary: 83*; BCLXL inh confirm: 74*; MCL1 inh confirm: 94*

How did COc1ccc(Cl)cc1C(=O)NNC(=O)CSc1nnc2ccccn12 do in these assays?
EBV gp42 inh: -13; Mcl-1 Bim block: 0; MCL1 BIM primary: 40*; Mcl1 Bid PPI: -22; Mcl1 Noxa PPI: 4; RBBP9 inh: -9; BCLXL inh confirm: 1; MCL1 inh confirm: 20

How did CCOCCCN(Cc1cc2cc(C)cc(C)c2[nH]c1=O)C(=O)N(CC)CC do in these assays?
EBV gp42 inh: -4; Mcl-1 Bim block: -3; MCL1 BIM primary: 11; Mcl1 Bid PPI: 14; Mcl1 Noxa PPI: 16; RBBP9 inh: 7

How did O=C1S/C(=C\c2ccc(O)c([N+](=O)[O-])c2)C(=O)N1c1ccccc1Cl do in these assays?
EBV gp42 inh: 4; Mcl-1 Bim block: 0; MCL1 BIM primary: -7; Mcl1 Bid PPI: -1; Mcl1 Noxa PPI: 16; RBBP9 inh: -1

Results for Nc1nnnn1/N=C/c1cc(Cl)cc(Cl)c1O ?
MCL1 BIM primary: 133*; BCLXL inh confirm: 134*; MCL1 inh confirm: 148*

What do the screens show for `CCCC(=O)OCCNc1cc(SCc2ccco2)c2nonc2c1[N+](=O)[O-]`?
EBV gp42 inh: -4; Mcl-1 Bim block: 2; MCL1 BIM primary: 43*; Mcl1 Bid PPI: -31; Mcl1 Noxa PPI: 32; RBBP9 inh: -6; BCLXL inh confirm: 7; MCL1 inh confirm: 11

Results for CCOc1ccc(NC(=O)CC2C(=O)N(c3ccccc3)C(=S)N2Cc2ccccn2)cc1 (configuration not stated) ?
EBV gp42 inh: -4; Mcl-1 Bim block: -1; MCL1 BIM primary: -2; Mcl1 Bid PPI: -12; Mcl1 Noxa PPI: 8; RBBP9 inh: -7

What do the screens show for `CCOc1ccc(OCCCCn2ccnc2)cc1`?
EBV gp42 inh: -13; Mcl-1 Bim block: -1; MCL1 BIM primary: 2; Mcl1 Bid PPI: 8; Mcl1 Noxa PPI: 12; RBBP9 inh: -6

What do the screens show for `CS(=O)(=O)N1CCN(c2ccc(NC(=O)C(c3ccccc3)c3ccccc3)cc2)CC1`?
EBV gp42 inh: -2; Mcl-1 Bim block: -2; MCL1 BIM primary: 0; Mcl1 Bid PPI: -35; Mcl1 Noxa PPI: 3; RBBP9 inh: 4

Results for CCc1cccc(NC(=O)CCc2c(C)nn(-c3ccc(N4CCCCC4)nn3)c2C)c1 ?
MCL1 BIM primary: 0

Results for CC(C)C1NC2(C(=O)c3ccccc3C2=O)C2C(=O)N(c3ccc(F)cc3)C(=O)C12 (configuration not stated) ?
EBV gp42 inh: -8; Mcl-1 Bim block: -7; MCL1 BIM primary: 64*; Mcl1 Bid PPI: -20; Mcl1 Noxa PPI: 48; RBBP9 inh: -3; BCLXL inh confirm: 11; MCL1 inh confirm: 7

Results for CCN(CC(=O)NCc1ccc(F)cc1)C(=O)c1oc2ccccc2c1C ?
MCL1 BIM primary: 7

Results for Cc1ccsc1C1C=C(c2cccc(Br)c2)Nc2ncnn21 (configuration not stated) ?
EBV gp42 inh: 94*; Mcl-1 Bim block: 0; MCL1 BIM primary: 118*; Mcl1 Bid PPI: -52; Mcl1 Noxa PPI: -15; RBBP9 inh: -17; BCLXL inh confirm: 71*; MCL1 inh confirm: 83*

How did O=C(O)COc1ccccc1C(Nc1ccccn1)c1cc(Cl)c2cccnc2c1O (configuration not stated) do in these assays?
EBV gp42 inh: -7; Mcl-1 Bim block: -5; MCL1 BIM primary: 79*; Mcl1 Bid PPI: 74*; Mcl1 Noxa PPI: 91*; RBBP9 inh: 0; BCLXL inh confirm: 27; MCL1 inh confirm: 89*

How did Cc1onc(-c2ccccc2Cl)c1C(=O)NCc1ccco1 do in these assays?
EBV gp42 inh: 19; Mcl-1 Bim block: 0; MCL1 BIM primary: 66*; Mcl1 Bid PPI: -15; Mcl1 Noxa PPI: 37; RBBP9 inh: -3; BCLXL inh confirm: 28; MCL1 inh confirm: 65*

Results for Nc1cccc2c(=O)c3ccccc3[nH]c12 ?
MCL1 BIM primary: 41*; BCLXL inh confirm: 37*; MCL1 inh confirm: 25

Results for O=C1OC(Nc2cc(Br)cc3cccnc23)c2ccccc21 (configuration not stated) ?
EBV gp42 inh: 2; Mcl-1 Bim block: -4; MCL1 BIM primary: 90*; Mcl1 Bid PPI: -41; Mcl1 Noxa PPI: 11; RBBP9 inh: -7; BCLXL inh confirm: 56*; MCL1 inh confirm: 68*

Results for Oc1ccc(O)c(/C(=N/Nc2ccccc2)c2ccccc2)c1 ?
MCL1 BIM primary: 49*; BCLXL inh confirm: 17; MCL1 inh confirm: 13

Results for Cc1cc(C)c(-n2c(SCCS(=O)(=O)c3ccc(F)cc3)n[nH]c2=O)c(C)c1 ?
EBV gp42 inh: -1; MCL1 BIM primary: 4; Mcl1 Bid PPI: -8; Mcl1 Noxa PPI: 4; RBBP9 inh: 4

How did O=C(CCCOc1ccc(Br)cc1)Nc1ccc(S(=O)(=O)N2CCOCC2)cc1 do in these assays?
MCL1 BIM primary: 2

What do the screens show for `S=c1[nH]cc(-c2ccccc2)[nH]1`?
EBV gp42 inh: -21; MCL1 BIM primary: -7; Mcl1 Bid PPI: -72; Mcl1 Noxa PPI: -3; RBBP9 inh: -3

Results for COc1cc(OC)cc(C(=O)NCCCCCCNC(=O)c2cc(OC)cc(OC)c2)c1 ?
MCL1 BIM primary: 48*; BCLXL inh confirm: 38*; MCL1 inh confirm: 49*

Results for O=C(Nc1ccncc1)c1ccc2ncsc2c1 ?
MCL1 BIM primary: -2

How did Cc1ccc(Oc2c(CO)c(-c3ccccc3)nn2C)cc1 do in these assays?
EBV gp42 inh: -1; Mcl-1 Bim block: 0; MCL1 BIM primary: 48*; Mcl1 Bid PPI: -19; Mcl1 Noxa PPI: 7; RBBP9 inh: -3; BCLXL inh confirm: 2; MCL1 inh confirm: 1
